Assay results published in ChEMBL document CHEMBL1145015, “Structure-activity relationships of 1,2,4-benzotriazine 1,4-dioxides as hypoxia-selective analogues of tirapazamine” (J Med Chem, 2003).

Columns and labels:
[1] = Partition coefficient (logP); assay type: physicochemical; conditions: octanol/water
Summary of the method: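 Octanol/water partition at pH 7.4, measured by low-volume shake flask. Drug in both the octanol and buffer phases quantified by HPLC.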

SCC-7 [2] = experiment: Inhibitory concentration against murine SCCVII cell line under hypoxic condition; assay type: functional, cell-based; conditions: Mus musculus
Summary of the method: (§1)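 SRB proliferation assay in 96-well plates. SCCVII (200 cells) or HT-29 (1000 cells) seeded in αMEM + 10% FCS with glucose (17 mM final) and 100 μM 2'-deoxycytidine, then attached for 3 h. Cells exposed for 4 h at 37 °C to 2-fold serial dilutions in triplicate, either oxic (20% O2, 5% CO2) or in an anaerobic chamber (<0.001% O2). After washing, cells grew for 5 (oxic) or 6 (anoxic) days before SRB staining. IC50 values are the mean of three independent experiments.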

SCC-7 [3] = experiment: Inhibitory concentration against murine SCCVII cell line under aerobic condition; assay type: functional, cell-based; conditions: Mus musculus; summary of the method: as §1
SCC-7 [4] = experiment: Interexperimental ratio of hypoxic TPZ C10 to hypoxic BTO C10 using murine SCCVII cell line; assay type: functional, Mus musculus
HT-29 [5] = experiment: Inhibitory concentration against human adenocarcinoma HT-29 cell line under hypoxic condition; assay type: functional, cell-based; summary of the method: as §1
HT-29 [6] = experiment: Inhibitory concentration against human adenocarcinoma HT-29 cell line under aerobic condition; assay type: functional, cell-based; summary of the method: as §1
HT-29 [7] = experiment: Interexperimental ratio of hypoxic TPZ C10 to hypoxic BTO C10 using human adenocarcinoma HT-29 cell line; assay type: functional
[8] = Interexperimental difference between the hypoxic and aerobic cytotoxicity using human adenocarcinoma HT-29 cell line; assay type: functional
[9] = Interexperimental difference between the hypoxic and aerobic cytotoxicity using murine SCCVII cell line; assay type: functional, SCC-7
[10] = Concentration required to reduce plating efficiency to 10 percent of controls, under aerobic conditions in mouse SCCVII tumor cells.; assay type: functional, SCC-7
Summary of the method: (§2)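 SCCVII cells plated in glass dishes (2×10^5 to 1×10^6 per dish) 1–2 days ahead. Drug freshly dissolved, given in complete medium for 1 h at 37 °C with shaking. Hypoxia (<200 ppm O2) by repeated evacuation/flushing with 95% N2 + 5% CO2; aerobic controls flushed with 95% air + 5% CO2. Cells washed, trypsinized, replated. Crystal violet stain after 10–14 days, >50-cell colonies scored. C10 is the concentration giving 10% of control plating efficiency.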

[11] = Concentration required to reduce plating efficiency to 10 percent of controls, under hypoxic conditions in mouse SCCVII tumor cells.; assay type: functional, SCC-7; summary of the method: as §2
[12] = Intraexperimental ratio of hypoxic TPZ C10 to hypoxic BTO C10 in mouse SCCVII tumor cells.; assay type: functional, SCC-7
Summary of the method: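 Computed within each experiment from the clonogenic SCCVII assay (1 h drug exposure, hypoxia <200 ppm O2 by gas evacuation/flushing, colony counting after 10–14 days). RHT = C10 of TPZ under hypoxia divided by C10 of the analogue under hypoxia.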

[13] = Intraexperimental difference between the hypoxic and aerobic cytotoxicity in mouse SCCVII tumor cells; assay type: functional, SCC-7
Summary of the method: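 Clonogenic SCCVII survival after 1 h drug exposure at 37 °C, either hypoxic (<200 ppm O2, 95% N2/5% CO2) or aerobic (95% air/5% CO2). Colonies of >50 cells counted after 10–14 days. HCR = aerobic C10 / hypoxic C10, with both values from the same experiment.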

logP [1]	IC50 (SCC-7 [2])	IC50 (SCC-7 [3])	IC50 (HT-29 [5])	IC50 (HT-29 [6])	Structure (SMILES)	RHT (SCC-7 [4])	RHT (HT-29 [7])	HCR [8]	HCR [9]	C10 [10]	C10 [11]	RHT [12]	HCR [13]
-1.38	9.7 µM	15.5 µM	15.1 µM	69.8 µM	CS(=O)(=O)c1cccc2c1[n+]([O-])nc(N)[n+]2[O-]	0.2	0.4	4.5	1.6	338 µM	50.8 µM	0.2	6.7
0.81	0.92 µM	23.9 µM	2.1 µM	79.1 µM	Nc1n[n+]([O-])c2cc(C(F)(F)F)ccc2[n+]1[O-]	2.6	2.5	35.7	27.7	305 µM	9.14 µM	1.1	33.3

Structure (SMILES)	logP [1]	IC50 (SCC-7 [2])	IC50 (SCC-7 [3])	IC50 (HT-29 [5])	IC50 (HT-29 [6])	RHT (SCC-7 [4])	RHT (HT-29 [7])	HCR [8]	HCR [9]	C10 [10]	C10 [11]	RHT [12]	HCR [13]
Nc1n[n+]([O-])c2ccccc2[n+]1[O-] [TIRAPAZAMINE]	-0.34	2.4 µM	71.7 µM	5.3 µM	196 µM	1	1	37	32.9	2644 µM	10.2 µM	1	258
